A selection: hits, their analogues and other compounds. The true share with any hit is near 1.6%.
HTRA1 inh = blocks human HTRA1 serine peptidase | recombinant HTRA1, FP-rhodamine activity-based probe, fluorescence polarization | 0.5% of 340,000 active | inhibition, % at 5.96 µM; in the data active = inhibition above about 36%
SIAE inh = human SIAE inhibition, primary screen. Q9HAT2. SIAE FP-Rh probe binding, fluorescence polarization. inhibition, % at 9.66 µM. 0.69% of 370,000 active. AID 1053197;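 active = inhibition above a cutoff: mean of compounds within the control limits plus 3 SD of those, cut at about 17% in these data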
TCR CD3 inh = blocks the human TCR-CD3 interaction; TAMRA-labeled TCR probe fluorescence, biochemical; inhibition, % at 9.4 µM; 0.37% of 360,000 active; AID 651800;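 also: recombinant mutant TCR 2C K166C tagged with TAMRA read by polarization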
mABHD4 FP = inhibitors of mouse ABHD4; purified mABHD4, FP-Rh probe fluorescence polarization; inhibition, % at 8.92 µM; 0.54% of 370,000 active;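 active = inhibition exceeding the mean over every tested compound plus 3 SD, cut at about 30% in these data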
Target sequence (Q8VD66 whole entry, looked up): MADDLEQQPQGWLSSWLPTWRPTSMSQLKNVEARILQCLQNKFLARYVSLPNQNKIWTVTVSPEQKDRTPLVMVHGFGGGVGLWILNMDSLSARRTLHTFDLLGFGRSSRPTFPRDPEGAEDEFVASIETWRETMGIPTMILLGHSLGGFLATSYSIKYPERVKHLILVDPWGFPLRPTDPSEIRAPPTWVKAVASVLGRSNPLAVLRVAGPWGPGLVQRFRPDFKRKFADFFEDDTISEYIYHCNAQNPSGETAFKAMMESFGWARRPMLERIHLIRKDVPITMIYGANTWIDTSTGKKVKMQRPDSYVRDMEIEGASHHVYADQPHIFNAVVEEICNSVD
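System: mouse ABHD4 enzyme, wild type / Medium: HEPES pH 7.0, NaCl, Pluronic buffer / Reagent: FP-Rh activity-based fluorescent probe / Control set: S159A mutant high control, sample median low control / Detection: fluorescence polarization with parallel and perpendicular emission, 525/598 nm / Schedule: 45 min + 60 min at 25 °C / Compound dosing: 8.92 µM, single dose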
DAGLB inh = blocks human DAGLB lipase activity; inhibition, % at 5.17 µM; Q8NCG7; HEK293T DAGLB membrane lysate, EnzChek fluorogenic substrate; 0.059% of 340,000 active; in the data active = inhibition above about 34%
HTRA1 conf = confirmation of human HTRA1 inhibitors | shares compounds with HTRA1 inh | recombinant HTRA1, FP-rhodamine activity-based probe, fluorescence polarization | inhibition, % at 5.96 µM | 66% of 1,600 active | AID 540248;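 active = mean inhibition over three repeats above a set limit taken from the earlier primary screen, cut at about 37% in these data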;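 also: inhibitors block probe binding so polarization drops and inhibition rises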
BSA TAMRA ctr = interferes with TAMRA-BSA probe, flagging TCR-CD3 hits. shares compounds with TCR CD3 inh. TAMRA-labeled BSA probe fluorescence counterscreen. inhibition, % at 9.4 µM. 10% of 1,200 active. AID 652035; in the data active = inhibition above about 23%
TCR-CD3 inh conf = TCR-CD3 interaction inhibition, confirmation | shares compounds with TCR CD3 inh | TAMRA-labeled TCR probe fluorescence binding assay | inhibition, % at 9.4 µM | 48% of 1,200 active | AID 652036
Large screens that a line does not name were inactive (follow-up assays come after a bar, where shown). Rule as the data show it, unless noted: active = inhibition above about 19%; inactive = the rest.

O=C(CCN1CCN(c2ccccc2)CC1)N/N=C/c1ccc(O)c(O)c1O	HTRA1 inh 47, TCR CD3 inh 30 | HTRA1 conf 37 | BSA TAMRA ctr inactive | TCR-CD3 inh conf 24
COC(=O)c1ccccc1-c1ccc(/C=N/NC(=O)c2cc3ccccc3o2)o1	none
Fc1ccc(NC(=S)NNc2ncc(C(F)(F)F)cc2Cl)c(F)c1	HTRA1 inh 46.0 | HTRA1 conf 69.2
CC1(C)Oc2ccc(C(=O)NCCCN3CCCC3)cc2NC1=O	none (no result: HTRA1 inh, TCR CD3 inh, DAGLB inh)
COC(CNC(=O)[C@H](Cc1c[nH]c2ccccc12)NC1(C(=O)NC2CCCCC2)CCCCC1)OC	none (no result: HTRA1 inh, TCR CD3 inh, DAGLB inh)
Cc1cccc(NC(=O)CSCc2nc3c(nnn3Cc3ccc(F)cc3)c(=O)[nH]2)c1C	none
O=C1OC(Nc2cc(Br)cc3cccnc23)c2ccccc21 (stereo not drawn)	HTRA1 inh 45, SIAE inh 34, TCR CD3 inh 37, mABHD4 FP 88 | HTRA1 conf inactive | BSA TAMRA ctr inactive | TCR-CD3 inh conf inactive
CC(C)C(=O)NC(c1ccco1)c1ccc2cccnc2c1O (stereo not drawn)	none
CCOC(=O)C1=Nc2ccccc2C1=[N+]=[N-]	none
O=C(NC(=S)NNC(=O)c1ccccc1O)c1ccco1	HTRA1 inh 39, TCR CD3 inh 25 | HTRA1 conf 67 | BSA TAMRA ctr inactive | TCR-CD3 inh conf inactive
CCN(CC)C(=O)[C@H]1C[C@@H]2[C@H](C[C@@H](c3ccccc3)[C@H]1C)N(c1ccc(F)cc1)C(=O)N2CCCOc1ccccc1	none (no result: HTRA1 inh, DAGLB inh)
Oc1ccc(/C=N/Nc2ncnc3c2ncn3Cc2ccccc2)cc1O	HTRA1 inh 49, TCR CD3 inh 53 | HTRA1 conf 50 | BSA TAMRA ctr inactive | TCR-CD3 inh conf 46
CN(C)S(=O)(=O)N1C(=O)c2ccccc2C1=O	none
COC(=O)[C@]12C[C@H](CC(=O)N3CCN(C(=O)C4CC4)CC3)C(=O)N(Cc3ccc4c(c3)OCO4)C1=C[C@H](C(C)C)O[C@@H]2C1CC1	none (no result: HTRA1 inh, TCR CD3 inh, DAGLB inh)
CCOc1ccc2nc3cc(N=Nc4ccc(N)nc4N)ccc3c(N)c2c1	HTRA1 inh 46.9 (no result: SIAE inh, TCR CD3 inh, mABHD4 FP) | HTRA1 conf 69.9
Cc1cccc(-n2ccc(=O)c(C(=O)Nc3ccc(S(=O)(=O)Nc4nccs4)cc3)n2)c1	none
Oc1ccc(Cl)c2cccnc12	HTRA1 inh 64, TCR CD3 inh 30 | HTRA1 conf 76 | BSA TAMRA ctr inactive | TCR-CD3 inh conf inactive
O=C(N/N=C/c1ccc(O)cc1O)c1ccc(CN2C(=O)c3cccc4cccc2c34)cc1	HTRA1 inh 38, TCR CD3 inh 27 | HTRA1 conf inactive | BSA TAMRA ctr inactive | TCR-CD3 inh conf 30
O=C(Oc1ccc(/C=N/NC(=O)c2ccccc2O)cc1)c1ccccc1	HTRA1 inh 40.5 | HTRA1 conf inactive
C[C@H](O)[C@@H]1CN2CCc3ccc(N4CCOCC4)cc3[C@@H]2C[C@@H]1N(C)CC1CCCCC1	none (no result: HTRA1 inh, TCR CD3 inh, DAGLB inh)
COC(=O)C1=C(C)N(Cc2ccccc2C(F)(F)F)C(=NCc2cccc(C(F)(F)F)c2)NC1c1ccc(F)cc1 (stereo not drawn)	none (no result: HTRA1 inh, DAGLB inh)
CN(C)c1ccc(Cc2cc3c(O)ccc(O)c3cc(Cc3ccc(N(C)C)cc3)c2=O)cc1	HTRA1 inh 84, SIAE inh 56, TCR CD3 inh 43, mABHD4 FP 83 | HTRA1 conf 72 | BSA TAMRA ctr inactive | TCR-CD3 inh conf 38
O=c1[nH][nH]c2cc(=O)n(-c3cccc(C(F)(F)F)c3)nc12	HTRA1 inh 58.7, mABHD4 FP 61.8 | HTRA1 conf inactive
CN(C)CCN(Cc1ccc(Cl)cc1)c1ccccn1	none
O=C(NC(C(=O)N/N=C/c1ccncc1)c1n[nH]c(=O)c2ccccc12)c1ccccc1 (stereo not drawn)	none
O=C(NCCCc1ccccc1)[C@H](Cc1ccccc1)NC1(C(=O)NCCc2c[nH]c3ccccc23)CCOCC1	none (no result: HTRA1 inh, TCR CD3 inh, DAGLB inh)
COC(=O)[C@]12C[C@H](CC(=O)NCc3cccc4ccccc34)C(=O)N(Cc3ccc(Cl)cc3Cl)C1=C[C@H](C(C)C)O[C@@H]2C1CC1	none (no result: HTRA1 inh, TCR CD3 inh, DAGLB inh)
O=C(NN=Cc1c(O)ccc2ccccc12)c1ccc2c(c1)OCO2	HTRA1 inh 37, TCR CD3 inh 21 | HTRA1 conf inactive | BSA TAMRA ctr inactive | TCR-CD3 inh conf 22
O=C(Nc1nc2ccccc2s1)c1cc(-c2ccco2)nc2ccccc12	none
CC(=O)C1=C(C)N(Cc2ccc(Br)cc2)C(=S)NC1c1ccc(F)cc1 (stereo not drawn)	none (no result: HTRA1 inh, DAGLB inh)
CCc1ccc(S(=O)(=O)/N=C2\C=C(NS(=O)(=O)c3ccccc3)C(=O)c3ccccc32)cc1	none
O=C(NC(=S)NNC(=O)c1ccccc1O)c1cccnc1	HTRA1 inh 49, TCR CD3 inh 29 | HTRA1 conf 63 | BSA TAMRA ctr inactive | TCR-CD3 inh conf 31
CCOC(=O)Cn1cc(CN2CCS(=O)(=O)N(Cc3ccc(Cl)cc3)C(C(=O)OC)C2)nn1 (stereo not drawn)	none (no result: HTRA1 inh, TCR CD3 inh, DAGLB inh)
CN(C)c1ccc(N2C(=O)CC(Nc3ccc(N4CCOCC4)cc3)C2=O)cc1 (stereo not drawn)	none
Oc1ccc(CN2CCCCC2)c2cccnc12	none
O=C(CN1C(=O)/C(=C/c2ccccc2)SC1=S)NNC(=O)c1ccccc1O	HTRA1 inh 55 | HTRA1 conf 42
Cc1cc(C)c(C)c(S(=O)(=O)N2CCC(C(=O)NNC(=O)c3ccccc3O)CC2)c1C	HTRA1 inh 46, TCR CD3 inh 32 | HTRA1 conf 48 | BSA TAMRA ctr inactive | TCR-CD3 inh conf 22
Oc1ccc(CN2CCc3ccccc3C2)c2cccnc12	HTRA1 inh 59 | HTRA1 conf 65
C=CCn1c(SCC(=O)c2ccc(O)c(O)c2)nnc1-c1cccc(OC)c1	HTRA1 inh 38, TCR CD3 inh 20 | HTRA1 conf 67 | BSA TAMRA ctr inactive | TCR-CD3 inh conf inactive
CC#CC[N+](C)(C)CCCCCCCC	none
COc1ccc(C)cc1Cn1nnc2ccccc21	none
Cc1ccc(C)c(NC(=O)CN2C(=O)CCSc3ccccc32)c1	none (no result: HTRA1 inh, TCR CD3 inh, DAGLB inh)
COc1ccc(C)cc1NC(=O)NNC(=O)c1cc2ccccc2cc1O	HTRA1 inh 42, TCR CD3 inh 22 | HTRA1 conf inactive | BSA TAMRA ctr inactive | TCR-CD3 inh conf 26
CCCCC(=O)NC(c1ccc(Cl)cc1)c1ccc2cccnc2c1O (stereo not drawn)	HTRA1 inh 40.3 | HTRA1 conf 44.0
